# Active and inactive are the calls of the source. No cut-off for these calls is given here.
# Key:
# KB = test: Cytotoxicity against human KB cells; type: functional, cell-based
# HCT-116 [1] = test: Cytotoxicity against human HCT116 cells; type: functional, cell-based
# MCF7 [2] = test: Cytotoxicity against doxorubicin-sensitive human MCF7 cells; type: functional, cell-based
# MCF7 [3] = test: Cytotoxicity against doxorubicin-resistant human MCF7 cells; type: functional, cell-based
# Outline: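 Doxorubicin-resistant MCF-7 line derived by prolonged doxorubicin treatment of MCF-7 cells; cytotoxicity assay run per a previously published procedure.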
# HCT-116 [4] = test: Cell cycle arrest in human HCT116 cells assessed as accumulation at S phase at 10 nM after 48 hrs by flow cytometry; type: functional
# MCF7 [5] = test: Cell cycle arrest in human MCF7 cells assessed as accumulation at G0/G1 phase at 10 nM after 48 hrs; type: functional, cell-based
# HCT-116 [6] = test: Cell cycle arrest in human HCT116 cells assessed as accumulation at G2/M phase at 10 nM after 48 hrs by flow cytometry; type: functional
# HCT-116 [7] = test: Cell cycle arrest in human HCT116 cells assessed as accumulation at G0/G1 phase at 10 nM after 48 hrs by flow cytometry; type: functional
# Mus musculus = test: Toxicity in mouse P388 cells implanted in CDF1 mouse assessed as induction of death at 5 mg/kg, ip administered 1 day following implantation; type: organism-based; set-up: dose 5 mg/kg, route intraperitoneal; details: in vivo, 24 h
# Outline: (§1)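 10^6 P388 (or P388/F 11782) murine leukemia cells implanted i.v. into CDF1 mice on day zero; single i.p. dose (2.5 or 5 mg/kg) given the day after implantation. Mice weighed twice weekly during treatment, weekly thereafter. Antitumor activity judged by increase in lifespan: ILS (%) = T/C − 100, T/C = median survival treated/control × 100.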
# P388 = test: Antitumor activity against mouse P388 cells implanted in CDF1 mouse assessed as reduction in body weight at 2.5 mg/kg, ip administered 1 day following implantation; type: functional, organism-based; set-up: dose 2.5 mg/kg; outline: as §1
Structure (SMILES),IC50 (KB) [nM],IC50 (HCT-116 [1]) [nM],IC50 (MCF7 [2]) [nM],IC50 (MCF7 [3]) [nM],Activity (HCT-116 [4]) [%],Activity (MCF7 [5]),Activity (HCT-116 [6]) [%],Activity (HCT-116 [7]) [%],Activity (Mus musculus),Activity (P388)
COc1cc2c(O[C@H]3O[C@@H](C)[C@@H](OC(C)=O)[C@@H](OC(C)=O)[C@@H]3OC(C)=O)c3c(c(-c4ccc5c(c4)OCO5)c2cc1OC)C(=O)OC3,20,35,45,–,–,–,–,–,–,–
COc1cc2c(O[C@@H]3O[C@H](CO[C@@H]4OC[C@H](OC(C)=O)[C@H](OC(C)=O)[C@H]4OC(C)=O)[C@H](OC(C)=O)[C@H](OC(C)=O)[C@H]3OC(C)=O)c3c(c(-c4ccc5c(c4)OCO5)c2cc1OC)C(=O)OC3,180,260,80,8000,–,–,–,–,–,–
COc1cc2c(O[C@@H]3O[C@H](C)[C@@H](OC(C)=O)[C@H](OC(C)=O)[C@H]3OC(C)=O)c3c(c(-c4ccc5c(c4)OCO5)c2cc1OC)C(=O)OC3,14,16,2,65,–,–,–,–,–,–
COc1cc2c(O[C@@H]3O[C@H](CO[C@@H]4OC[C@H](O)[C@H](O)[C@H]4O)[C@H](OC(C)=O)[C@H](OC(C)=O)[C@H]3O)c3c(c(-c4ccc5c(c4)OCO5)c2cc1OC)C(=O)OC3 [4'-O-ACETYLMANANTHOSIDE B],500,1200,260,2200,–,–,–,–,–,–
COc1cc2c(O[C@H]3O[C@@H](C)[C@@H](OC(C)=O)[C@@H](O)[C@@H]3O)c3c(c(-c4ccc5c(c4)OCO5)c2cc1OC)C(=O)OC3 [4'-O-ACETYLPATENTIFLORIN B],24,30,12,100,–,–,–,–,–,–
CC(=O)O[C@@]12CO[C@@H]1C[C@H](O)[C@@]1(C)C(=O)[C@H](O)C3=C(C)[C@@H](OC(=O)[C@H](O)[C@@H](NC(=O)OC(C)(C)C)c4ccccc4)C[C@@](O)([C@@H](OC(=O)c4ccccc4)[C@H]21)C3(C)C [DOCETAXEL],2,4,20,–,–,–,–,–,–,–
COc1cc(OC)c2c(-c3ccc4c(c3)OCO4)c3c(c(OC)c2c1O)COC3=O [JUSTICINOL],300,–,360,–,–,–,–,–,–,–
O=C(CC(CO)C(=O)c1ccc2c(c1)OCO2)c1ccc2c(c1)OCO2 (stereo not drawn) [JUSTIFLORINOL],> 10000,–,–,–,–,–,–,–,–,–
COc1cc2c(O[C@@H]3O[C@H](C)[C@@H](O)[C@H](O)[C@H]3O)c3c(c(-c4ccc5c(c4)OCO5)c2cc1OC)C(=O)OC3 [PATENTIFLORIN A],4,12,3,40,43.4,Active,13.5,41.9,Toxic,inactive
COc1cc2c(O[C@H]3O[C@@H](C)[C@@H](O)[C@@H](O)[C@@H]3O)c3c(c(-c4ccc5c(c4)OCO5)c2cc1OC)C(=O)OC3 [PATENTIFLORIN B],6,250,300,–,–,–,–,–,–,–
